Tests used:
[1] = system: patients with RA who had had an insufficient response to MTX; details: cited from earlier work
[2] = Studies 1 and 2, steady‐state plasma PK of filgotinib and its major metabolite; type: in vivo, human; details: for Tmax of major metabolite, steady state: median (range)
Procedure, shortened: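 RA patients on stable methotrexate took oral test compound or placebo capsules for 4 weeks: 200 mg once daily or 100 mg twice daily (study 1), or 30, 75, 150 or 300 mg once daily (study 2). In a subset (12 and 15 patients), plasma parent and major metabolite were sampled predose and 1, 2, 3, 5 and 8 h after the morning dose, at week 2 or 4. Descriptive statistics were calculated by dose.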

JAK‐1 = details: cited from earlier work
[3] = cited from earlier work
[4] = after filgotinib 30 mg once daily, study 2, arithmetic mean (coefficient of variation)
[5] = after filgotinib 75 mg once daily, study 2, arithmetic mean
[6] = after filgotinib 100 mg twice daily, study 1, arithmetic mean (coefficient of variation)
[7] = after filgotinib 150 mg once daily, study 2, arithmetic mean (coefficient of variation)
[8] = after filgotinib 200 mg once daily, study 1, arithmetic mean (coefficient of variation)
[9] = after filgotinib 300 mg once daily, study 2, arithmetic mean (coefficient of variation)

CC[C@@H]1CN(C(=O)NCC(F)(F)F)C[C@@H]1c1cnc2cnc3[nH]ccc3n12 [ABT‐494]
effect on natural killer (NK) cells [1]: decreased | effect on hemoglobin ([1]; middle and higher doses, within 4 weeks): decline in hemoglobin

Nc1nc2cccc(-c3ccc(CN4CCS(=O)(=O)CC4)cc3)n2n1 [major metabolite]
dose proportionality of PK ([2]; 30–300 mg range): essentially dose proportional | AUCtau of major metabolite, steady state [2, 4]: 11.2 (52.2) μg.hour/ml | Cmax of major metabolite, steady state [2, 4]: 0.582 (48.5) μg/ml | Tmax of major metabolite, steady state ([2]; after filgotinib 30 mg once daily, study 2): 5 (1–8) hours | AUCtau of major metabolite, steady state [2, 5]: 26.0 µg·h/mL | Cmax of major metabolite, steady state [2, 5]: 1.46 µg/mL | Tmax of major metabolite, steady state ([2]; after filgotinib 75 mg once daily, study 2): 5.5 (3–8) hours | AUCtau of major metabolite, steady state [2, 6]: 33.1 (26.3) μg.hour/ml | Cmax of major metabolite, steady state [2, 6]: 3.18 (25.0) μg/ml | Tmax of major metabolite, steady state ([2]; after filgotinib 100 mg twice daily, study 1): 2 (0–5) hours | AUCtau of major metabolite, steady state [2, 7]: 75.9 (31.0) μg.hour/ml | Cmax of major metabolite, steady state [2, 7]: 3.79 (26.5) μg/ml | Tmax of major metabolite, steady state ([2]; after filgotinib 150 mg once daily, study 2): 3 (2–5) hours | AUCtau of major metabolite, steady state [2, 8]: 71.8 (31.3) μg.hour/ml | Cmax of major metabolite, steady state [2, 8]: 3.77 (23.6) μg/ml | Tmax of major metabolite, steady state ([2]; after filgotinib 200 mg once daily, study 1): 3 (1–5) hours | AUCtau of major metabolite, steady state [2, 9]: 93.9 (20.4) μg.hour/ml | Cmax of major metabolite, steady state [2, 9]: 4.62 (9.98) μg/ml | Tmax of major metabolite, steady state ([2]; after filgotinib 300 mg once daily, study 2): 3 (3–8) hours | time of dosing to attain steady state ([2]; in vivo): ≤ 4 days | exposure to major metabolite, higher than exposure to parent filgotinib ([2]; steady state, 75–300 mg dose range): 13 fold | JAK‐1 inhibition potency of metabolite, lower than filgotinib (JAK‐1): ~10 fold | half‐life [3]: ~24 h | overall exposure of metabolite, higher than that of filgotinib ([3]; in humans): ~15 fold

Reference: article PMC5656813 (Arthritis & Rheumatology (Hoboken, N.j.), 2017)
